Reference: ChEMBL document CHEMBL2203147 (ACS Med Chem Lett, 2011)
Activity calls are given as the source filed them. The rule behind the calls is not given here.

Legend:
[1] = Displacement of [3H]SCH 23390 from Sprague-Dawley rat dopamine D1-like receptor after 90 mins
[2] = species on record: Rattus norvegicus; experiment: Selectivity ratio of Ki for Sprague-Dawley rat dopamine D1-like receptor to Ki for Sprague-Dawley rat dopamine D3 receptor
[3] = target: D(2) dopamine receptor (Rattus norvegicus, UniProt P61169); experiment: Displacement of [3H]Spiperone from Sprague-Dawley rat dopamine D2-like receptor after 90 mins
Chain of D(2) dopamine receptor (P61169 whole entry): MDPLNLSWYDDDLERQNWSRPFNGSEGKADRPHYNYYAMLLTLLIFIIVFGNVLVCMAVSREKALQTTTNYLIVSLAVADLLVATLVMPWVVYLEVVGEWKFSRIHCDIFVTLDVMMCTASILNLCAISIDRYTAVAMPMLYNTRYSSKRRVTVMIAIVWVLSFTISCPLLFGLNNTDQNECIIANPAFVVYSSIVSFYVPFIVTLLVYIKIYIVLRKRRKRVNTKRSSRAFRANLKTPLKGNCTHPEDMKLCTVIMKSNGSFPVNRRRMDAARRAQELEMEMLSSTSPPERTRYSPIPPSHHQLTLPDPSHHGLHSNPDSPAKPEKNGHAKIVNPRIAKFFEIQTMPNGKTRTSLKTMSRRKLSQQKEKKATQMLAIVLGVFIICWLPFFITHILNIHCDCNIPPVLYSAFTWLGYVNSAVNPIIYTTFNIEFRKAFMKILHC

[4] = species on record: Rattus norvegicus; experiment: Selectivity ratio of Ki for Sprague-Dawley rat dopamine D2-like receptor to Ki for Sprague-Dawley rat dopamine D3 receptor
[5] = target: D(3) dopamine receptor (Rattus norvegicus, UniProt P19020); experiment: Displacement of [3H]R(+)-7-OH-DPAT from Sprague-Dawley rat dopamine D3 receptor after 90 mins
Chain of D(3) dopamine receptor (P19020 whole entry): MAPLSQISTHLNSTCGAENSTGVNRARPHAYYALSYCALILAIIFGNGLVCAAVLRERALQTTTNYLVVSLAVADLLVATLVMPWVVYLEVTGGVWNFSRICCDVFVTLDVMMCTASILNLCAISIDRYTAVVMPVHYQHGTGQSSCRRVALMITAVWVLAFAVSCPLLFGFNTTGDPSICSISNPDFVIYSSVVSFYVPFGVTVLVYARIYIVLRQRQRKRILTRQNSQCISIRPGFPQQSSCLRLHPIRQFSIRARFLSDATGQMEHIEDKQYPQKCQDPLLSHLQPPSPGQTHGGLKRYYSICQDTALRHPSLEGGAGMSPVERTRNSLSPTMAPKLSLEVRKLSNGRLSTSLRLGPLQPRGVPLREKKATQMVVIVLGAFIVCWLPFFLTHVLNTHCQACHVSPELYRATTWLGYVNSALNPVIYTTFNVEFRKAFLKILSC

[6] = Aqueous solubility of the compound; format: physicochemical
[7] = test system: Rattus norvegicus; experiment: Induction of yawning in sc dosed Sprague-Dawley rat after 60 mins; format: functional, organism-based
[8] = species on record: Rattus norvegicus; conditions: Sprague-Dawley, 10 mg/kg
[9] = test system: Rattus norvegicus; experiment: Induction of hypothermia in Sprague-Dawley rat at 10 mg/kg, sc after 60 mins; format: functional, organism-based; design: dose 10 mg/kg
Summary of the method: (§1)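 Readout is the change in core body temperature in rats after subcutaneous agonist dosing. Statistical significance was assessed at P < 0.05, 0.005 and 0.001.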

[10] = species on record: Rattus norvegicus; conditions: Sprague-Dawley, 0.32 mg/kg
[11] = test system: Rattus norvegicus; experiment: Induction of yawning in Sprague-Dawley rat at 0.01 to 10 mg/kg, sc after 60 mins; format: functional, organism-based
[12] = test system: Rattus norvegicus; experiment: Induction of yawning in Sprague-Dawley rat at 10 mg/kg, sc pre-treated with 1 mg/kg D2 receptor antagonist L-741,626 measured 30 mins post dose; format: functional, organism-based
Summary of the method: (§2)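 The selective antagonist (D3: SB-277011A; D2: L-741,626) was given before the subcutaneous agonist dose. Yawning was then scored in rats.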

[13] = test system: Rattus norvegicus; experiment: Induction of yawning in Sprague-Dawley rat at 1 mg/kg, sc pre-treated with 32 mg/kg D3 receptor antagonist SB-277011A measured 30 mins post dose; format: functional, organism-based; summary of the method: as §2
[14] = test system: Rattus norvegicus; experiment: Induction of hypothermia in Sprague-Dawley rat at 3.2 mg/kg, sc after 60 mins; format: functional, organism-based; design: dose 3.2 mg/kg; summary of the method: as §1
[15] = test system: Rattus norvegicus; experiment: Induction of yawning in Sprague-Dawley rat at 10 mg/kg, sc pre-treated with 32 mg/kg D3 receptor antagonist SB-277011A measured 30 mins post dose; format: functional, organism-based; summary of the method: as §2
[16] = species on record: Rattus norvegicus; conditions: Sprague-Dawley, 10 mg/kg; remark: listed apart in the source
[17] = test system: Rattus norvegicus; experiment: Induction of yawning in Sprague-Dawley rat at 0.01 mg/kg, sc after 60 mins; format: functional, organism-based; design: dose 0.01 mg/kg
[18] = target: D(1A) dopamine receptor (Homo sapiens) (UniProt P21728); experiment: Displacement of [3H]SCH-23390 from human cloned dopamine D1 receptor expressed in LhD1 cells at 10000 nM after 60 mins by scintillation counter; format: cell-based
Chain of D(1A) dopamine receptor (Homo sapiens) (P21728 whole entry): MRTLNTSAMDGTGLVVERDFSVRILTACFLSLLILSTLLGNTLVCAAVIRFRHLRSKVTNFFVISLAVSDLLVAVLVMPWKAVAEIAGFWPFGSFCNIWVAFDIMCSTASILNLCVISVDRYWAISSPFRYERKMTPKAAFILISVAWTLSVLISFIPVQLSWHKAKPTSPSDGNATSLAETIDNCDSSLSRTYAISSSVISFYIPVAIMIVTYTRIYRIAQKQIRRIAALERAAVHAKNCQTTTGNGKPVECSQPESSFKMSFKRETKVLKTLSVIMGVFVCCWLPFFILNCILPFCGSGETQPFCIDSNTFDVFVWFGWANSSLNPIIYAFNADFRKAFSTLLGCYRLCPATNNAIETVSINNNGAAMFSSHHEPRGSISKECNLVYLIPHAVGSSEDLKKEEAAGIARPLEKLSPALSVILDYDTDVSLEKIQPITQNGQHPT

[19] = test system: Rattus norvegicus; experiment: Induction of hypothermia in Sprague-Dawley rat at 10 mg/kg, sc pre-treated with 1 mg/kg D2 receptor antagonist L-741,626 measured 30 mins post dose
[20] = target: D(3) dopamine receptor (Homo sapiens) (UniProt P35462); experiment: Agonist activity at human dopamine D3 receptor expressed in CHOp cells assessed as […] quinpirole-induced mitogenesis after 24 hrs relative to quinpirole; format: functional, cell-based
Chain of D(3) dopamine receptor (Homo sapiens) (P35462 whole entry): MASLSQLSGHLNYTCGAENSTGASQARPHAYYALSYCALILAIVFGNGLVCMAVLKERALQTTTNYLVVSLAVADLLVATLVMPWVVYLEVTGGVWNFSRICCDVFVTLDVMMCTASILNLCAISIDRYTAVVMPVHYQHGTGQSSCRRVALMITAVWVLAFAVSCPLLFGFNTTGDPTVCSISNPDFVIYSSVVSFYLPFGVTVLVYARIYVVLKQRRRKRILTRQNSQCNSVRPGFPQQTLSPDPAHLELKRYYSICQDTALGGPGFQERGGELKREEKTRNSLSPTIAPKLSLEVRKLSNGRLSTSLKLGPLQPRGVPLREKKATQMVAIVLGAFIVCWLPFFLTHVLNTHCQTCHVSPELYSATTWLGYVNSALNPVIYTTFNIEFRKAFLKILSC
Summary of the method: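 Mitogenesis functional assay on cloned human D3 receptor expressed in CHO cells. Quinpirole serves as the standard D3 agonist control. Readouts are EC50 and maximal stimulation, expressed as a percentage of the quinpirole maximum.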

[21] = test system: Rattus norvegicus; experiment: Induction of yawning in Sprague-Dawley rat at 1 mg/kg, sc after 60 mins; format: functional, organism-based; design: dose 1 mg/kg
[22] = test system: Rattus norvegicus; experiment: Induction of yawning in Sprague-Dawley rat at 1 mg/kg, sc pre-treated with 1 mg/kg D2 receptor antagonist L-741,626 measured 30 mins post dose; format: functional, organism-based; summary of the method: as §2
[23] = test system: Rattus norvegicus; experiment: Induction of yawning in Sprague-Dawley rat at 0.1 to 10 mg/kg, sc after 60 mins; format: functional, organism-based

| solubility [6] [mg/mL] | Structure (SMILES) | Ki [1] [nM] | Ratio Ki [2] | Ki [3] [nM] | Ratio Ki [4] | Ki [5] [nM] | Activity [7] | other results |
| --- | --- | --- | --- | --- | --- | --- | --- | --- |
|  | CCCN(CC[C@H]1C[C@@H](NC(=O)c2ccc3ccccc3c2)C1)[C@H]1CCc2nc(N)sc2C1 | 3060 | 8820 | 564 | 1630 | 0.35 |  |  |
| > 50 | CCCN(CC[C@H]1CC[C@H](NC(=O)/C=C/c2ccccc2)CC1)[C@H]1CCc2nc(N)sc2C1 |  |  |  |  |  |  |  |
|  | CCCN(CC[C@H]1C[C@H](NC(=O)c2ccc3ccccc3c2)C1)[C@H]1CCc2nc(N)sc2C1 | 6120 | 14800 | 584 | 1420 | 0.41 |  |  |
|  | CCCN(CC[C@]1(O)CC[C@@H](NC(=O)c2ccc3ccccc3c2)CC1)[C@H]1CCc2nc(N)sc2C1 | 11600 | 7370 | 1630 | 1040 | 1.6 |  |  |
|  | CCCN[C@H]1CCc2nc(N)sc2C1 [PRAMIPEXOLE] | > 10000 |  |  |  | 0.45 | Dose-dependent effect | inhibition [8]: Active; Activity [9]: Active; deltaT [10]: 0.75 °C |
| > 50 | CCCN(CC[C@H]1CC[C@H](NC(=O)c2ccc3ccccc3c2)CC1)[C@H]1CCc2nc(N)sc2C1 | > 5000 |  |  |  |  |  |  |
|  | CCCN(CC[C@]1(O)CC[C@H](NC(=O)c2ccc3ccccc3c2)CC1)[C@H]1CCc2nc(N)sc2C1 | 14100 | 15100 | 3550 | 3820 | 0.93 |  |  |
| > 100 | CCCN(CC[C@]1(O)C[C@@H](NC(=O)c2ccc3ccccc3c2)C1)[C@H]1CCc2nc(N)sc2C1.Cl |  |  |  |  |  | Dose-dependent effect | Activity [21]: Active; Activity [23]: Active |

| Structure (SMILES) | solubility [6] [mg/mL] | Ki [1] [nM] | Ratio Ki [2] | Ki [3] [nM] | Ratio Ki [4] | Ki [5] [nM] | Activity [7] | other results |
| --- | --- | --- | --- | --- | --- | --- | --- | --- |
| CCCN(CC[C@]1(O)C[C@H](NC(=O)c2ccc3ccccc3c2)C1)[C@H]1CCc2nc(N)sc2C1.Cl | > 100 |  |  |  |  |  | Dose-dependent effect | Activity [11]: Active; Activity [12]: Active; Activity [13]: inactive; Activity [14]: inactive; Activity [15]: inactive; deltaT [16]: 0.75 °C; Activity [17]: Active; Activity [18]: inactive; Activity [9]: Active; Activity [19]: Active; Emax [20]: 103%; Activity [21]: Active; Activity [22]: Active |
